Assay results from different studies.
Each line is one published result; the experiments were not run side by side.
Cell line: HT-29

SMILES	assay	conditions	IC50
CC(=O)O[C@H]1C(=O)[C@@]2(C)[C@H]([C@H](OC(=O)c3ccccc3)[C@]3(O)C[C@H](OC(=O)[C@H](O)[C@@H](NC(=O)c4ccccc4)c4ccccc4)C(C)=C1C3(C)C)[C@]1(OC(C)=O)CO[C@@H]1C[C@@H]2O	cell growth or viability		0.0006 µM
CC(=O)c1cccc(/N=N/c2cc(/C=C/C(=O)O)ccc2O)c1	cell growth or viability, MTT		> 50 µM
CC[C@]1(O)C[C@H]2CN(CCc3c([nH]c4ccccc34)[C@@](C(=O)OC)(c3cc4c(cc3OC)N(C=O)[C@H]3[C@@](O)(C(=O)OC)[C@H](OC(C)=O)[C@]5(CC)C=CCN6CC[C@]43[C@@H]65)C2)C1	cell growth or viability, fluorescence	72 h	0.0004 µM
CCCCCCCCCCCC(=O)Oc1c(C)c(O)c(C(=O)/C=C/c2ccccc2)c(OC)c1C	cell growth or viability, SRB	72 h	> 50 µM
CC[C@H](C)C(=O)O[C@H]1CCC=C2C=C[C@H](C)[C@H](CC[C@@H]3C[C@@H](O)CC(=O)O3)[C@H]21	cell growth or viability, SRB	72 h	0.07 µg/mL
CCOc1cc(OCC)cc(C(=O)O[C@@H]2CN3Cc4c(cc5c(c4OC)OCO5)[C@@]24C=C[C@H](OC)C[C@@H]34)c1	cell growth or viability, WST-1		> 10 µM
CN1C(=O)/C(=N\NC(=O)c2cc3ccccc3[nH]2)c2cc(F)ccc21	cell growth or viability		8.92 µM
NCCCC[C@@H](N)C(=O)Nc1ccc(-n2nc(C(F)(F)F)cc2-c2ccc3c(ccc4ccccc43)c2)cc1	cell growth or viability, MTT	24 h	3.2 µg/mL
C1CCCC1.C1CCCC1.[Cl][W][Cl]	cell growth or viability, MTT		10000 µM
O=C1Nc2ccccc2/C1=N/NC(=O)c1cc2ccccc2[nH]1	cell growth or viability		19.7 µM
COc1ccc(-c2cc3nccn3c(Nc3ncccc3C(N)=O)n2)cc1OC	IL-8 release	24 h	> 2.56 µM
CCN(CC)CCNC(=O)c1c(C)[nH]c(/C=C2\C(=O)Nc3ccc(F)cc32)c1C	cell growth or viability		10.1 µM
C#C[C@@]1(O)[C@@H](COP(=O)(O)OC[C@H]2O[C@@H](n3cc(F)c(=O)[nH]c3=O)C[C@@H]2O)O[C@@H](n2ccc(N)nc2=O)[C@@H]1O	cell growth or viability, SRB	72 h	0.0054 µM
c1csc([I+]c2cccs2)c1	cell growth or viability, trypan blue	48 h	~2.5 µM
Cc1ccc(-n2nc(C(C)(C)C)cc2NC(=O)Nc2ccc(OCCN3CCOCC3)c3ccccc23)cc1	IL-8 release	24 h	> 1.9 µM
CN1C(=O)/C(=N\NC(=O)c2cc3ccccc3[nH]2)c2cc(Cl)ccc21	cell growth or viability		5.67 µM
CC(C)C[C@H](NC(=O)[C@H](Cc1ccccc1)NC(=O)c1cnccn1)B(O)O	cell growth or viability, ATP luminescence		0.0098 µM
COc1ccc(C(=O)O[C@@H]2CN3Cc4c(cc5c(c4OC)OCO5)[C@@]24C=C[C@H](OC)C[C@@H]34)cc1	cell growth or viability, WST-1		> 10 µM
COc1c(C)c(OS(=O)(=O)c2ccc3ccccc3c2)c(C)c(OS(=O)(=O)c2ccc3ccccc3c2)c1C(=O)/C=C/c1ccccc1	cell growth or viability, SRB	72 h	> 50 µM
O=C(O)C[C@H](O)C[C@H](O)/C=C/c1c(C2CC2)nc2ccccc2c1-c1ccc(F)cc1	cell growth or viability, SRB	72 h	0.09 µg/mL
CC(=O)c1cccc(N=Nc2c(C(=O)O)cc(O)c(O)c2O)c1	cell growth or viability, MTT		10.2 µM
O=C1Nc2ccc(Br)cc2/C1=N/NC(=O)c1cc2ccccc2[nH]1	cell growth or viability		21.9 µM
O=C(O)/C=C/c1ccc(O)c(O)c1	cell growth or viability, MTT		4.3 µM
NCC(=O)Nc1ccc(-n2nc(C(F)(F)F)cc2-c2ccc3c(c2)Nc2ccccc2S3)cc1	cell growth or viability, MTT	24 h	6.2 µg/mL
CC(=O)c1ccc(/N=N/c2cc(/C=C/C(=O)O)ccc2O)cc1	cell growth or viability, MTT		> 50 µM
Cc1occc(=O)c1[O-].[Cl-].[W+4].c1cc[cH-]c1.c1cc[cH-]c1	cell growth or viability, MTT		540 µM
O=C(N/N=C1\C(=O)N(c2ccccc2)c2ccccc21)c1cc2ccccc2[nH]1	cell growth or viability		6.34 µM
